Test results as given in ChEMBL document CHEMBL4033785, “Increased Potency and Selectivity for Group III Metabotropic Glutamate Receptor Agonists Binding at Dual sites” (J Med Chem, 2018).

Columns and labels:
[1] = target: Metabotropic glutamate receptor 6 (Homo sapiens, UniProt O15303); assay: Agonist activity at mGlu6 (unknown origin) expressed in HEK293 cells coexpressing chimeric Gq/i protein assessed as increase in intracellular calcium accumulation by Fluo-4 AM dye based fluorescence assay; type: functional, cell-based
[2] = target: Metabotropic glutamate receptor 7 (Homo sapiens, UniProt Q14831); assay: Agonist activity at mGlu7 (unknown origin) expressed in HEK293 cells coexpressing chimeric Gq/i protein assessed as increase in intracellular calcium accumulation by Fluo-4 AM dye based fluorescence assay; type: functional, cell-based
[3] = target: T1, Metabotropic glutamate receptor 8 (Homo sapiens, UniProt O00222); assay: Agonist activity at mGlu8 (unknown origin) expressed in HEK293 cells coexpressing chimeric Gq/i protein assessed as [3H]inositol phosphate accumulation after 30 mins by scintillation and luminescence counting method; type: functional, cell-based
How it was run: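 Receptor transiently co-expressed in HEK293 cells (electroporation) with chimeric G-protein and glutamate transporter EAAT3. Cells labelled overnight with 3H-myoinositol, stimulated with agonist 30 min, lysed 1 h in cold 0.1 M formic acid. 3H-IP isolated on Dowex ion exchange and counted. IP expressed relative to IP plus membrane radioactivity. Points in triplicate; EC50 from Hill-equation fit.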

[4] = target: Metabotropic glutamate receptor 4 (Homo sapiens, UniProt Q14833); assay: Agonist activity at mGlu4 (unknown origin) expressed in HEK293 cells coexpressing chimeric Gq/i protein assessed as increase in intracellular calcium accumulation by Fluo-4 AM dye based fluorescence assay; type: functional, cell-based
[5] = target: T1, Metabotropic glutamate receptor 8; assay: Agonist activity at mGlu8 (unknown origin) expressed in HEK293 cells coexpressing chimeric Gq/i protein assessed as increase in intracellular calcium accumulation by Fluo-4 AM dye based fluorescence assay; type: functional, cell-based
Homo sapiens [6] = organism: Homo sapiens; assay: (§1) Selectivity ratio of EC50 for mGlu8 (unknown origin) expressed in HEK293 cells coexpressing chimeric Gq/i protein assessed as increase in intracellular calcium accumulation to EC50 for mGlu4 (unknown origin) expressed in HEK293 cells coexpressing chimeric Gq/i protein assessed as increase in intracellular calcium accumulation; type: cell-based
How it was run: (§2)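 Ratio of mGlu8 EC50 to mGlu4 EC50, both from the same functional assay. Both receptors were co-expressed in HEK293 cells with chimeric G-protein and EAAT3 and read by 3H-IP accumulation or by Fluo-4 Ca2+ release.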

Homo sapiens [7] = organism: Homo sapiens; assay: as §1, with “[3H]inositol phosphate” for “increase in intracellular calcium”; type: cell-based; how it was run: as §2

Metabotropic glutamate receptor 4, sequence (Q14833 whole entry): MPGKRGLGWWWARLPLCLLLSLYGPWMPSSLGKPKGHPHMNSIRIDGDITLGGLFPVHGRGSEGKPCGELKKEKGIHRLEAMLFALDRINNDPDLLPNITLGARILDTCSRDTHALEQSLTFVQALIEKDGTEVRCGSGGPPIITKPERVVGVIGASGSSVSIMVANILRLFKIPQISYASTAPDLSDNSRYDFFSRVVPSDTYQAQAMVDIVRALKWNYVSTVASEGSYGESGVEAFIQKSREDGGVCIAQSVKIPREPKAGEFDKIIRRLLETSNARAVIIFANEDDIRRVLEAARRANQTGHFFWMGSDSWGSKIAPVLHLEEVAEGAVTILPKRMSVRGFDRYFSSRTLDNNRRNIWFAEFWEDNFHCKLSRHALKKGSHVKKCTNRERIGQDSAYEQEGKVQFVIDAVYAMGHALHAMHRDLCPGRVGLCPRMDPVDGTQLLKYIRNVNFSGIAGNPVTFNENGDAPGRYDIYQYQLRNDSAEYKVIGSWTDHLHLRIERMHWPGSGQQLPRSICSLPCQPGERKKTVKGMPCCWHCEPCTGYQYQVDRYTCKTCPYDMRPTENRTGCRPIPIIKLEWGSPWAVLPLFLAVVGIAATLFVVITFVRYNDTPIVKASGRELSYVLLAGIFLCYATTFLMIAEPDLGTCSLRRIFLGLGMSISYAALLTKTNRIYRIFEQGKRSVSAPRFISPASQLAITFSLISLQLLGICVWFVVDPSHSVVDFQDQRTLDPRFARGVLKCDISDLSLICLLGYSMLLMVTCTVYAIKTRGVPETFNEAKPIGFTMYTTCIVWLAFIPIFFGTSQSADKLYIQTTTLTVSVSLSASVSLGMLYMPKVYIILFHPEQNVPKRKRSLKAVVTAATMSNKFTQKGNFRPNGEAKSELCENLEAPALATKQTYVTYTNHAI
Metabotropic glutamate receptor 6, sequence (O15303 whole entry): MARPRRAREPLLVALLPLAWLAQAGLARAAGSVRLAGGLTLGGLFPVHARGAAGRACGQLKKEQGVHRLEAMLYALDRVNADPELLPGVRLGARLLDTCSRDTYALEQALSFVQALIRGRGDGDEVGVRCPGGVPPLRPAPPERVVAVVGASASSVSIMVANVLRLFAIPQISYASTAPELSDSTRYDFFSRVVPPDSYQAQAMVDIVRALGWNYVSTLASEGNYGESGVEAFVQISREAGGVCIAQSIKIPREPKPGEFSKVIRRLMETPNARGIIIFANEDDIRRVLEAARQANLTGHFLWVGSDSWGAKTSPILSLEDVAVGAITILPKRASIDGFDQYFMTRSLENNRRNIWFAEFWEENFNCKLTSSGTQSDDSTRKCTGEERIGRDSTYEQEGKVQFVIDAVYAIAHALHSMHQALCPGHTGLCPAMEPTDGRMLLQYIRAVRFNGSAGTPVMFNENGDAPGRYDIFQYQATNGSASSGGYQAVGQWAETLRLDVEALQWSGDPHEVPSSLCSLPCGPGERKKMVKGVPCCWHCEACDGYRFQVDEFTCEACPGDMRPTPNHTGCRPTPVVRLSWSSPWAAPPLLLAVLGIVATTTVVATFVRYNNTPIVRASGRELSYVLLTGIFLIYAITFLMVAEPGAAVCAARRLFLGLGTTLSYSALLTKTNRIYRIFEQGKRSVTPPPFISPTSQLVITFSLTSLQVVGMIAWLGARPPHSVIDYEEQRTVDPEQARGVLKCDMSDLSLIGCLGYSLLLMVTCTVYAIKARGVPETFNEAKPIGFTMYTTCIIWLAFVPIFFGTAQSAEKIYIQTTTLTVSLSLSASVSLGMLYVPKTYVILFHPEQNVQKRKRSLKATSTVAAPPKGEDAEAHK
T1 sequence (O00222 whole entry): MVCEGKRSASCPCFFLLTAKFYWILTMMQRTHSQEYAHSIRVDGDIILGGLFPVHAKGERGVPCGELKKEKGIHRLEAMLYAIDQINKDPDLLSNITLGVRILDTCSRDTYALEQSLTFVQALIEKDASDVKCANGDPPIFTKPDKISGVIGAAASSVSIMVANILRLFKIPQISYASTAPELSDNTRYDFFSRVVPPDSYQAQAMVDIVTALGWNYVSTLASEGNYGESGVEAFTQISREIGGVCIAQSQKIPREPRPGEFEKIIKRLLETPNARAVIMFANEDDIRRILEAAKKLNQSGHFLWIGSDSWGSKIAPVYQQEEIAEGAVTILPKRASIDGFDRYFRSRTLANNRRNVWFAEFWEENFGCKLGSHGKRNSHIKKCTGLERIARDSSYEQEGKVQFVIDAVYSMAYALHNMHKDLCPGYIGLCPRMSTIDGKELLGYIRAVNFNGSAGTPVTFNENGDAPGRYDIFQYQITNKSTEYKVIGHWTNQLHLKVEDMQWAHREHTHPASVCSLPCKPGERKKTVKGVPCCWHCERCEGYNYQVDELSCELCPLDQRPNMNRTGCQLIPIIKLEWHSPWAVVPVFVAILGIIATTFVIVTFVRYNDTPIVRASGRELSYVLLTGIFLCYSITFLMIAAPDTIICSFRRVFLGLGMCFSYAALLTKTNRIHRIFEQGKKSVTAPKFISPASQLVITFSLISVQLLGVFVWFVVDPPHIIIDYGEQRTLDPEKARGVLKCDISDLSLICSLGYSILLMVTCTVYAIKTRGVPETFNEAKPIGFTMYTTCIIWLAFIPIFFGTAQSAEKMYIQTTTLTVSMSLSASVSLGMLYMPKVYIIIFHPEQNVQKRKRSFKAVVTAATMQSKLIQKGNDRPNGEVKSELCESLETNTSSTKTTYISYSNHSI
Metabotropic glutamate receptor 7, sequence (Q14831 whole entry): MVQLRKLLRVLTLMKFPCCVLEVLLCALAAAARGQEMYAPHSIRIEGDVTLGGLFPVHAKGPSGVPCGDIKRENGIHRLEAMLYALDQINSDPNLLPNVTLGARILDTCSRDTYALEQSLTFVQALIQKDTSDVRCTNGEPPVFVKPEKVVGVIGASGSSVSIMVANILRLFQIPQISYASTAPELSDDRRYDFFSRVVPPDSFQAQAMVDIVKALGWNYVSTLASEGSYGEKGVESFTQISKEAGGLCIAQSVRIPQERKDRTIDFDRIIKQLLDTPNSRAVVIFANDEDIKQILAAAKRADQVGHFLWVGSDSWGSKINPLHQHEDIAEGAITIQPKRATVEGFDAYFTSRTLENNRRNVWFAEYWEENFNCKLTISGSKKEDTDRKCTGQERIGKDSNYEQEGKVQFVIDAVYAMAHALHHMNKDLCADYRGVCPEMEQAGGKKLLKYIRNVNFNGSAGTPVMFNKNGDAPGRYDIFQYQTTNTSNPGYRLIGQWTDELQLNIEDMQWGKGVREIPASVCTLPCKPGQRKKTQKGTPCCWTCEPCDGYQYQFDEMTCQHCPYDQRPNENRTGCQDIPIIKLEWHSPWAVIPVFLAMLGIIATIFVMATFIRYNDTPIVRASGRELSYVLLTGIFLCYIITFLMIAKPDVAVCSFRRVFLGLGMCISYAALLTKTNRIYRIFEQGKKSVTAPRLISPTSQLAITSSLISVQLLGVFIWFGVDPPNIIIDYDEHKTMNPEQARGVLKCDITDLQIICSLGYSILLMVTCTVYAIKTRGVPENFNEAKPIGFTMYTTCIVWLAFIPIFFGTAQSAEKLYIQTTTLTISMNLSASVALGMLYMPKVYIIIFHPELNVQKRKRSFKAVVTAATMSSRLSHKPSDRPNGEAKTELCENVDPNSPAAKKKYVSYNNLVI

Row | SMILES | EC50 [1] [µM] | EC50 [2] [µM] | EC50 [3] [µM] | EC50 [4] [µM] | EC50 [5] [µM] | Ratio EC50 (Homo sapiens [6]) | Ratio EC50 (Homo sapiens [7])
1 | N[C@@H](CCP(=O)(O)C(O)c1ccc(N2CCOCC2)c([N+](=O)[O-])c1)C(=O)O (stereo not given in full) | > 100 | > 100 | > 100 |  |  |  | 
2 | N[C@@H](CCP(=O)(O)C(O)c1ccc(O)cc1)C(=O)O (stereo not given in full) |  |  |  | 7.7 | 25 | 3.2 | 
3 | N[C@@H](CCP(=O)(O)C(O)c1ccc([N+](=O)[O-])c(O)c1)C(=O)O (stereo not given in full) |  |  | 19.8 |  |  |  | 8.7
4 | N[C@@H](CCP(=O)(O)C(O)c1coc(C(=O)O)c1)C(=O)O (stereo not given in full) |  |  | 9.2 |  |  |  | 4.6
5 | N[C@@H](CCP(=O)(O)[C@H](O)c1cccc([N+](=O)[O-])c1)C(=O)O | 2.4 | > 100 |  | 1 | 1.25 | 1.2 | 
6 | NC(c1cccc([N+](=O)[O-])c1)P(=O)(O)CC[C@H](N)C(=O)O (stereo not given in full) |  |  |  |  |  |  | 4.1
7 | COc1cc([C@@H](O)P(=O)(O)CC[C@H](N)C(=O)O)cc([N+](=O)[O-])c1O | 1.1 | 63 |  | 0.72 | 18 |  | 
8 | N[C@@H](CCP(=O)(O)C(O)c1ccc([N+](=O)[O-])s1)C(=O)O (stereo not given in full) | 4.2 | > 100 | 1.9 |  |  |  | 3.9
9 | N[C@@H](CCP(=O)(O)[C@@H](O)c1cccc([N+](=O)[O-])c1)C(=O)O | 3.2 | > 100 |  | 0.32 | 1.3 |  | 
10 | CC(=O)c1ccc(C(O)P(=O)(O)CC[C@H](N)C(=O)O)cc1 (stereo not given in full) |  |  | 14 |  |  |  | 1.8
11 | COc1cc(CP(=O)(O)CC[C@H](N)C(=O)O)cc([N+](=O)[O-])c1O |  |  |  | 19 | 28 | 1.5 | 
12 | N[C@@H](CCP(=O)(O)C(NCCc1ccccc1)c1cccc([N+](=O)[O-])c1)C(=O)O (stereo not given in full) |  |  |  | 4.41 | 7.2 | 1.6 | 
13 | Nc1ccc(C(O)P(=O)(O)CC[C@H](N)C(=O)O)cc1 (stereo not given in full) |  | 11.6 | 8.4 | 8.8 | 8.4 | 0.9 | 0.9
14 | COc1cc([C@H](O)P(=O)(O)CC[C@H](N)C(=O)O)cc([N+](=O)[O-])c1O | 2.4 | 100 |  | 4.4 | 26 |  | 
15 | CS(=O)(=O)c1ccc(C(O)P(=O)(O)CC[C@H](N)C(=O)O)cc1 (stereo not given in full) | > 100 | > 100 |  | 59 | > 100 |  | 
16 | N[C@@H](CCP(=O)(O)C(O)c1ccc(Cl)c([N+](=O)[O-])c1)C(=O)O (stereo not given in full) | 18 | > 100 | 2.5 | 4.7 | 4.9 | 1 | 1.2
17 | N[C@@H](CCP(=O)(O)C(O)c1ccc([N+](=O)[O-])c(C(F)(F)F)c1)C(=O)O (stereo not given in full) | 2.9 | > 100 | 0.98 |  |  |  | 2.4
18 | N[C@@H](CCP(=O)(O)Cc1ccc(O)c([N+](=O)[O-])c1)C(=O)O | > 100 | > 100 |  | 24 | 277 | 11 | 
19 | N[C@@H](CCP(=O)(O)C(NCc1ccccc1)c1cccc([N+](=O)[O-])c1)C(=O)O (stereo not given in full) |  |  |  | 25.3 | 29.7 | 1.2 | 
20 | N[C@@H](CCP(=O)(O)C(O)c1cc([N+](=O)[O-])cc([N+](=O)[O-])c1)C(=O)O (stereo not given in full) |  |  | 6.6 |  |  |  | 4.5
21 | CCCCCCCCNC(c1cccc([N+](=O)[O-])c1)P(=O)(O)CC[C@H](N)C(=O)O (stereo not given in full) |  |  |  | 6.1 | 38 | 6.3 | 
22 | N[C@@H](CCP(=O)(O)C(O)c1ccc(OCC(=O)O)cc1)C(=O)O (stereo not given in full) |  |  |  |  |  | 256 | 
23 | N[C@@H](CCP(=O)(O)C(O)c1cc(F)c(O)c([N+](=O)[O-])c1)C(=O)O (stereo not given in full) | 1.07 | 51.2 |  | 1.95 | 23.4 | 12 | 
24 | N[C@@H](CCP(=O)(O)[C@@H](O)c1cc(F)c(O)c([N+](=O)[O-])c1)C(=O)O | 10.2 | 53.8 |  | 9.77 | 17.1 | 1.8 | 
25 | N[C@@H](CCP(=O)(O)C(O)c1cccc([N+](=O)[O-])c1)C(=O)O (mixture of isomers) |  |  |  |  |  | 2 | 2.8
26 | N[C@@H](CCP(=O)(O)C(O)c1ccc(O)nc1)C(=O)O (stereo not given in full) |  |  |  | 33 | 17 | 0.5 | 
27 | COc1ccc(C(O)P(=O)(O)CC[C@H](N)C(=O)O)cc1[N+](=O)[O-] (stereo not given in full) |  |  | 2.7 | 3.5 | 3.8 | 1 | 1.7
